Assay outcomes as filed in PubChem.
KCNK3 inh: human KCNK3 channel inhibition, primary screen | O14649 | AID 602410 | B-score at 10 µM | CHO-KCNK3 thallium flux, FluxOR fluorescence; hits give low values | actives 0.84% (n = 340,000);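 active = B-score under library mean minus 4 SD, starting fluorescence ratio at most library mean plus 5 SD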;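 note: more negative B-score means stronger inhibition of thallium flux through KCNK3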
Target sequence (O14649 whole entry, looked up): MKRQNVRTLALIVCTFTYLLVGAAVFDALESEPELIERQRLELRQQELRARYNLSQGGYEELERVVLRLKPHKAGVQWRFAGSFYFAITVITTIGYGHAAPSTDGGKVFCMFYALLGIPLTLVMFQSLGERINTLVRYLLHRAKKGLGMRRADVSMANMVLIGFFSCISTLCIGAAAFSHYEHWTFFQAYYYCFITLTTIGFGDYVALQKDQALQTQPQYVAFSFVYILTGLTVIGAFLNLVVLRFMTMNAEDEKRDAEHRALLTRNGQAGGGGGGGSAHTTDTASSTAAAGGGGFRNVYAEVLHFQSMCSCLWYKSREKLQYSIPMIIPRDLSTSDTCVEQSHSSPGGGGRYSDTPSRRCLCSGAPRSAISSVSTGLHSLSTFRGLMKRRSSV
KCNQ1 act: potentiators or activators of human KCNQ1 potassium channel; P51787; CHO-K1 KCNQ1, thallium flux FluxOR fluorescence; hits give high values; B-score at 10 µM; actives 0.35% (n = 310,000);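 active = fluorescence ratio B-score, a plate-corrected score, at least three library SD, with initial intensity B-score within 5 SD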
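Material: CHO-K1 cells stably expressing KCNQ1. Medium: assay buffer for compound exposure, DMSO matched across wells. Reagent: K+/Tl+ depolarizing stimulus. Compound dosing: single-concentration screen. Times: 37 °C overnight plating, 90-min dark dye load, 20-min compound pretreatment. Technique: FluxOR Tl+ flux fluorescence.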
KCNQ1 inh: human KCNQ1 channel inhibition; AID 2642; P51787; CHO-K1 KCNQ1, FluxOR thallium flux fluorescence; hits give high values; B-score at 10 µM; actives 1.3% (n = 310,000);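 active = compounds whose thallium flux B-score, printed positive for inhibition, exceeds three library SD while starting fluorescence stays within three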;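 note: channel opened by potassium depolarization with thallium stimulus after 20 min compound exposure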
hERG rescue: hERG (human) protection from proarrhythmic block; Q12809; CHO-hERG, FluxOR thallium flux, dofetilide IC70 present; activation (rescue from dofetilide block), less the hit threshold, % at 10 µM; actives 0.51% (n = 310,000); AID 1511;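 active = activation above the mean of controls blocked by dofetilide plus 5 SD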;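 note: thallium influx through hERG after potassium depolarization seen as dye fluorescence rise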
Kir21 block: inhibitors of mouse Kir2.1 inward-rectifier potassium channel; B-score at 10 µM; AID 1672; P35561; HEK293-Kir2.1, FluxOR thallium flux fluorescence; hits give low values; actives 0.85% (n = 310,000);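 active = fluorescence ratio B-score at or below minus 3 SD of library scores, with starting-brightness B-score within 2 SD, cut at about -4.2 in these data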;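 note: channel flux triggered by added potassium and thallium sulfate stimulus; B-score of peak minus minimum fluorescence over baseline after thallium stimulus; more negative B-score means stronger Kir2.1 block with less thallium influx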
KCNK9 inh: inhibitors of human KCNK9 two-pore domain potassium channel | actives 1.2% (n = 310,000) | HEK293 KCNK9, FluxOR thallium flux fluorescence; hits give low values | B-score at 10 µM | Q9NPC2;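 active = ratio B-score over 3 SD below the library mean, with starting fluorescence within 5 SD of its mean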;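 note: negative B-score means less thallium flux so channel inhibition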
Active calls of the source: *. In the library only some 3.8% were active in any assay of this set; here they are far more common.

Cc1ccc(OC(=O)c2ccc(Br)o2)cc1 was read as KCNK3 inh inactive, KCNQ1 act inactive, KCNQ1 inh inactive, hERG rescue 22.2*, Kir21 block 2.89 and KCNK9 inh inactive.
For Cc1nn(-c2ccccc2)c(=O)c2ccccc12 the results were KCNK3 inh inactive, KCNQ1 act inactive, KCNQ1 inh inactive, hERG rescue -12.1, Kir21 block 0.49 and KCNK9 inh inactive.
For COc1ccccc1C1CC(c2ccco2)=NN1c1ccccc1 (configuration not stated) the results were KCNK3 inh inactive, KCNQ1 act inactive, KCNQ1 inh inactive, hERG rescue -5.8, Kir21 block -0.26 and KCNK9 inh -7.64*.
`COc1ccc2cnn(CCOc3cc(C)ccc3C(C)C)c(=O)c2c1OC` gave KCNK3 inh inactive, KCNQ1 act inactive, KCNQ1 inh inactive, hERG rescue -15.8, Kir21 block -4.75* and KCNK9 inh inactive.
CCOc1ccc(C(=O)Nc2ccc(N3CCN(C(C)=O)CC3)cc2)cc1[N+](=O)[O-] was read as KCNK3 inh inactive, KCNQ1 act inactive, KCNQ1 inh inactive, hERG rescue -8.3, Kir21 block 1.42 and KCNK9 inh inactive.
`COC1CCCN(Cc2nc(Cc3ccccc3F)no2)C1` (configuration not stated) gave KCNK3 inh inactive, KCNQ1 act inactive, KCNQ1 inh inactive, hERG rescue -8.2, Kir21 block 0.83 and KCNK9 inh inactive.
`O=S(=O)(Nc1ccc(Br)cn1)c1ccc2ccccc2c1` gave KCNK3 inh inactive, KCNQ1 act inactive, KCNQ1 inh inactive, hERG rescue -6.6, Kir21 block 0.98 and KCNK9 inh inactive.
CC(C)(C)n1nnnc1C(c1cccc(C#N)c1)N1CCCCCC1 (configuration not stated) was read as KCNK3 inh inactive, KCNQ1 act inactive, KCNQ1 inh inactive, hERG rescue -9.8, Kir21 block -2.07 and KCNK9 inh inactive.
`Cc1ccc(-c2cc3cccc[n+]3cc2-c2ccc(C)cc2)cc1` gave KCNK3 inh inactive, KCNQ1 act inactive, KCNQ1 inh 8*, hERG rescue -28.6, Kir21 block -12.2* and KCNK9 inh inactive.
For COc1ccc(NC(=O)Nc2cc(C)ccc2F)cc1 the results were KCNK3 inh inactive, KCNQ1 act inactive, KCNQ1 inh inactive, hERG rescue 5.1*, Kir21 block -0.72 and KCNK9 inh inactive.
`CCCCN(C)CC(O)Cn1cc(/C=C/C(=O)c2ccc(C)cc2)c2ccccc21` (configuration not stated) gave KCNK3 inh inactive, KCNQ1 act inactive, KCNQ1 inh inactive, hERG rescue -24.8, Kir21 block -5.21* and KCNK9 inh inactive.
CCC(=O)Nc1ccc(C(=O)CSc2nc3ccccc3cc2CC)cc1 was read as KCNK3 inh inactive, KCNQ1 act inactive, KCNQ1 inh inactive, hERG rescue -8.3, Kir21 block -1.49 and KCNK9 inh -7.18*.
Screening COc1ccc(/C=N/Nc2ccccc2)cc1Cn1nc(C)c([N+](=O)[O-])c1C returned KCNK3 inh inactive, KCNQ1 act inactive, KCNQ1 inh inactive, hERG rescue -9.6, Kir21 block 0.06 and KCNK9 inh inactive.
CN1CCC(NCCC(c2ccc(F)cc2)c2ccc(Cl)cc2)CC1 (configuration not stated) was read as KCNK3 inh inactive, KCNQ1 act inactive, KCNQ1 inh inactive, hERG rescue -9.4, Kir21 block -6.7* and KCNK9 inh inactive.
Screening O=C(c1cccc(Cl)c1)C1CCCN(C(=O)c2ccc3c(c2)OCO3)C1 (configuration not stated) returned KCNK3 inh inactive, KCNQ1 act inactive, KCNQ1 inh inactive, hERG rescue -9.5, Kir21 block -4.8* and KCNK9 inh inactive.
O=C1NC(=S)SC1=C1CCCCCC1 was read as KCNK3 inh inactive, KCNQ1 act 63*, KCNQ1 inh inactive, hERG rescue 27.4*, Kir21 block -0.38 and KCNK9 inh inactive.
For CS(=O)(=O)N(CC(O)Cn1c2ccccc2c2ccccc21)c1ccccc1 (configuration not stated) the results were KCNK3 inh inactive, KCNQ1 act inactive, KCNQ1 inh inactive, hERG rescue -7.5, Kir21 block -1.2 and KCNK9 inh inactive.
Screening CCCN1C(=O)/C(=C/c2c(N3CCNC(=O)C3CC(=O)OCC)nc3c(C)cccn3c2=O)SC1=S (configuration not stated) returned KCNK3 inh inactive, KCNQ1 act inactive, KCNQ1 inh inactive, hERG rescue -39.3, Kir21 block -3.26 and KCNK9 inh inactive.
O=C(Nc1ccc(Cl)cc1)Nc1nnc(SCc2ccccc2)s1 was read as KCNK3 inh inactive, KCNQ1 act inactive, KCNQ1 inh 6*, hERG rescue -10.5, Kir21 block 0.26 and KCNK9 inh inactive.
Screening O=C(CCNC(=O)Cn1ccc2ccccc2c1=O)NCC1CCCC1c1ccccc1 (configuration not stated) returned KCNK3 inh inactive, KCNQ1 act inactive, KCNQ1 inh inactive, hERG rescue -3.1, Kir21 block 0.18 and KCNK9 inh inactive.
For O=C(Nc1cccnc1)c1ccc(COc2ccccc2Cl)o1 the results were KCNK3 inh inactive, KCNQ1 act inactive, KCNQ1 inh inactive, hERG rescue -0.6, Kir21 block -0.28 and KCNK9 inh inactive.
`Cc1ccc(O)c(C2=Nc3ccccc3C2(C)C)c1` gave KCNK3 inh inactive, KCNQ1 act inactive, KCNQ1 inh inactive, hERG rescue -5.4, Kir21 block -0.15 and KCNK9 inh inactive.
For OC(c1ccc(F)cc1)(C1CCCCC1)C(CN1CCOCC1)c1ccccc1 (configuration not stated) the results were KCNK3 inh inactive, KCNQ1 act inactive, KCNQ1 inh 8*, hERG rescue -6.6, Kir21 block -0.78 and KCNK9 inh inactive.
Cc1[nH]c2ccccc2c1CCN(Cc1cccnc1)C(=S)Nc1cccc(F)c1 was read as KCNK3 inh inactive, KCNQ1 act inactive, KCNQ1 inh inactive, hERG rescue -26.4, Kir21 block -1.13 and KCNK9 inh -7.55*.
For O=C(NNC(=S)NCc1ccccc1)c1ccccc1OC(F)F the results were KCNK3 inh inactive, KCNQ1 act inactive, KCNQ1 inh inactive, hERG rescue -6.8, Kir21 block -0.2 and KCNK9 inh inactive.
CN(C)CCCSc1nc(-c2ccccc2)nc2c1CCC2 was read as KCNK3 inh inactive, KCNQ1 act inactive, KCNQ1 inh inactive, hERG rescue -3.9, Kir21 block -9.71* and KCNK9 inh inactive.
Screening COc1cccc(CN(C(=O)Cc2c[nH]c3ccccc23)C(C(=O)NC2CCCCC2)c2cccs2)c1 (configuration not stated) returned KCNK3 inh inactive, KCNQ1 act inactive, KCNQ1 inh 7*, hERG rescue -14.4, Kir21 block -1.64 and KCNK9 inh inactive.
`C=CCNC(=S)NCC1COc2ccccc2O1` (configuration not stated) gave KCNK3 inh inactive, KCNQ1 act inactive, KCNQ1 inh inactive, hERG rescue -8.2, Kir21 block -2.4 and KCNK9 inh inactive.
Screening Cc1c(-c2ccccc2)[n+](=O)c2c(n1[O-])CCCC2 returned KCNK3 inh inactive, KCNQ1 act inactive, KCNQ1 inh inactive, hERG rescue -3.9, Kir21 block -0.95 and KCNK9 inh inactive.
For CN(C)c1cc(N/N=C\c2ccccc2)nc(N(C)C)n1 the results were KCNK3 inh inactive, KCNQ1 act inactive, KCNQ1 inh inactive, hERG rescue -17.3, Kir21 block -0.27 and KCNK9 inh inactive.
